Experimental data taken from ChEMBL document CHEMBL3232989, “First identification of boronic species as novel potential inhibitors of the Staphylococcus aureus NorA efflux pump” (J Med Chem, 2014).
Converted amounts (≈) assume the structure as drawn.

How the values were obtained:
Staphylococcus aureus [1] = assay: Toxicity in Staphylococcus aureus ATCC 25923 at 100 ug/ml after 24 hrs by microdilution method; format: organism-based
In short: (§1)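 Single-point screen at 100 μg/mL of compound alone in MH broth microdilution, 10^6 CFU/mL, 24 h at 37 °C. Growth is read at 620 nm and visually, giving percent growth inhibition. Compounds inhibiting more than 90% then go to MIC determination. Duplicates.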

Staphylococcus aureus [2] = assay: Toxicity in fluoroquinolone-resistant Staphylococcus aureus 1199B expressing NorA at 100 ug/ml after 24 hrs by microdilution method; format: organism-based; in short: as §1
[3] = target: T1, Quinolone resistance protein NorA (Staphylococcus aureus) (UniProt P0A0J7); assay: Inhibition of NorA in fluoroquinolone-resistant Staphylococcus aureus 1199B assessed as potentiation of 4 ug/ml of ciprofloxacin MIC at 100 ug/ml after 24 hrs by microdilution method
T1 sequence (whole entry): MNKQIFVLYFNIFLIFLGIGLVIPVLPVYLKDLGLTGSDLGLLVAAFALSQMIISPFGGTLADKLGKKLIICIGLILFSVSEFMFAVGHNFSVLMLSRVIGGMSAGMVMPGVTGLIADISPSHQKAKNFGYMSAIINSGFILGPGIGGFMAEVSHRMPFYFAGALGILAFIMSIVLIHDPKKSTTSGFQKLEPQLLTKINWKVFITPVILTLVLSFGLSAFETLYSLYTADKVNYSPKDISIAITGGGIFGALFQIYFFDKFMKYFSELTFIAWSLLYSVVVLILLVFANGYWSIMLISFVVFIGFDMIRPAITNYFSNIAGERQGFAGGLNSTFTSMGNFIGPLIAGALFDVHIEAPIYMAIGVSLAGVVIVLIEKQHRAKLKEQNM
In short: (§2)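 Combination with ciprofloxacin 4 μg/mL (MIC/4) against SA-1199B in MH broth microdilution, 10^6 CFU/mL, 24 h at 37 °C, read at 620 nm and visually. Compounds are first screened at 100 μg/mL; actives are 2-fold serially diluted. MMC4 is the lowest inhibitor concentration giving antibacterial activity with subinhibitory ciprofloxacin. Duplicates.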

[4] = Cytotoxicity against human KB cells assessed growth inhibition at 10 uM after 72 hrs by MTS assay; format: cell-based; conditions: read-out: GI
In short: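 KB cells (from NCI) grown in DMEM with 10% FCS, penicillin-streptomycin, fungizone and glutamine, 37 °C, 5% CO2; compounds in DMSO added 24 h after plating (1% DMSO final, controls same). 72 h exposure, then MTS 3 h at 37 °C, absorbance at 490 nm; inhibition = (1 − OD490 treated/OD490 control)×100, triplicate experiments.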

Staphylococcus aureus [5] = assay: Toxicity in Staphylococcus aureus ATCC 25923 after 24 hrs by microdilution method; format: organism-based
In short: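 Mueller–Hinton broth microdilution; inoculum from frozen culture grown 18 h at 37 °C, 10^6 CFU/mL per well. Compounds (10 mg/mL DMSO stock) in 2-fold serial dilutions, highest 128 mg/L, first screened at 100 μg/mL. MIC = complete growth inhibition after 24 h at 37 °C, read at 620 nm and visually; duplicate; ampicillin control.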

[6] = system: Staphylococcus aureus subsp. aureus RN4220; assay: Inhibition of MsrA in macrolide-resistant Staphylococcus aureus RN4220 harboring pUL5054 assessed as potentiation of 4 ug/ml of […] erythromycin MIC after 24 hrs by microdilution method (reference value: […] ug/ml)
Staphylococcus aureus [7] = assay: Toxicity in fluoroquinolone-resistant Staphylococcus aureus 1199B expressing NorA after 24 hrs by microdilution method; format: organism-based; conditions: in vitro
In short: (§3)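 Broth microdilution in Mueller–Hinton broth, 10^6 CFU/mL per well from an 18 h 37 °C culture. Compounds come from 10 mg/mL DMSO stocks as 2-fold serial dilutions, top 128 mg/L. Plates run 24 h at 37 °C and are read at 620 nm and visually. MIC is the lowest concentration with complete growth inhibition. Duplicates; 2-fold variance accepted.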

[8] = target: T1, Quinolone resistance protein NorA (Staphylococcus aureus); assay: Inhibition of NorA in fluoroquinolone-resistant Staphylococcus aureus 1199B assessed as potentiation of 4 ug/ml of ciprofloxacin MIC at 1 ug/ml after 24 hrs by microdilution method; in short: as §2
Staphylococcus aureus [9] = assay: Antibacterial activity against fluoroquinolone-resistant Staphylococcus aureus 1199B expressing NorA after 24 hrs by microdilution method; format: functional; in short: as §3
Staphylococcus aureus [10] = assay: Antibacterial activity against Staphylococcus aureus ATCC 25923 after 24 hrs by microdilution method; format: functional; conditions: ATCC 25923, 24 h; in short: as §3

Compound	growth inhibition (GI) (Staphylococcus aureus [1]) [%]	growth inhibition (GI) (Staphylococcus aureus [2]) [%]	Activity [3] [µg/mL]	inhibition at 72 h, 10 µM [4] [%]	MIC (Staphylococcus aureus [5])	Activity [6] [µg/mL]	MIC (Staphylococcus aureus [7]) [µg/mL]	fold change (FC) [8]	MIC (Staphylococcus aureus [9]) [µg/mL]	MIC (Staphylococcus aureus [10]) [µg/mL]
Cn1nccc1B1OC(C)(C)C(C)(C)O1	< 90	< 90	8	0	>= 64 ug ml-1	–	–	–	–	–
O=Cc1ccc(B(O)O)cc1C(F)(F)F	–	–	16	100	>= 64 ug ml-1	32	32 (≈ 147 µM)	–	–	–
OB(O)c1ccc(OCc2ccccc2)nc1	< 90	< 90	1	2	>= 64 ug ml-1	–	–	4	–	–
CCOc1ccc(B(O)O)cn1	< 90	< 90	4	0	>= 64 ug ml-1	–	–	–	–	–
CC(C)(O)C(C)(C)OB(OC(C)(C)C(C)(C)O)c1cc(Cl)cnc1Cl	< 90	–	> 128	–	>= 64 ug ml-1	–	128 (≈ 326 µM)	–	–	–
OB(O)c1ccsc1	< 90	< 90	8	0	>= 64 ug ml-1	–	–	–	–	–
OB(O)c1cnc2ccccc2c1	< 90	< 90	4	0	>= 64 ug ml-1	–	–	–	–	–
Cc1cc(B(O)O)cnc1Cl	< 90	–	4	0	>= 64 ug ml-1	–	> 128	–	–	–
CC(C)(O)C(C)(C)OB(OC(C)(C)C(C)(C)O)c1ccc(Br)nc1	< 90	< 90	8	0	>= 64 ug ml-1	–	–	–	–	–
OB(O)c1cc(Cl)cnc1Cl	< 90	–	16	–	>= 64 ug ml-1	–	> 128	–	–	–
OB(O)c1cccnc1F	< 90	< 90	8	4	>= 64 ug ml-1	–	–	–	–	–
Cc1c(B(O)O)ccc2ccccc12	< 90	< 90	8	0	>= 64 ug ml-1	–	–	–	–	–
OB(O)c1ccc(Cl)nc1	< 90	< 90	8	1	>= 64 ug ml-1	–	–	–	–	–
COc1ccc(B(O)O)cn1	< 90	< 90	4	0	>= 64 ug ml-1	–	–	–	–	–
CC(=O)OCc1ccc(B(OC(C)(C)C(C)(C)O)OC(C)(C)C(C)(C)O)cc1	< 90	< 90	4	6	>= 64 ug ml-1	–	–	–	–	–
Cc1cc(B(O)O)ccc1Cl	–	–	2	0	–	–	> 128	–	–	–
CSc1ccc(B(O)O)cn1	< 90	< 90	8	0	>= 64 ug ml-1	–	–	–	–	–
OB(O)c1ccc2ccccc2c1	–	–	4	3	–	–	> 128	–	–	–
OB(O)c1ccccc1Oc1ccccc1	–	–	32	10	–	32	32 (≈ 150 µM)	–	–	–

Compound	growth inhibition (GI) (Staphylococcus aureus [1]) [%]	growth inhibition (GI) (Staphylococcus aureus [2]) [%]	Activity [3] [µg/mL]	inhibition at 72 h, 10 µM [4] [%]	MIC (Staphylococcus aureus [5])	Activity [6] [µg/mL]	MIC (Staphylococcus aureus [7]) [µg/mL]	fold change (FC) [8]	MIC (Staphylococcus aureus [9]) [µg/mL]	MIC (Staphylococcus aureus [10]) [µg/mL]
CC(C)(O)C(C)(C)OB(OC(C)(C)C(C)(C)O)c1cc(Br)cnc1F	< 90	–	64	–	>= 64 ug ml-1	–	128 (≈ 305 µM)	–	–	–
OB(O)c1ccc(Br)nc1	< 90	< 90	8	1	>= 64 ug ml-1	–	–	–	–	–
OB(O)c1ccc(Br)cc1	–	–	2	0	–	–	> 128	–	–	–
OB(O)c1cc(Br)cnc1F	< 90	–	128	–	>= 64 ug ml-1	–	> 128	–	–	–
O=C(O)c1ccccc1 [BENZOIC ACID]	–	–	> 128	–	>= 64 ug ml-1	–	> 128	–	–	–
OB(O)c1ccc(Cl)cc1	–	–	1	0	–	–	64 (≈ 409 µM)	–	–	–
CC[C@H]1OC(=O)[C@H](C)[C@@H](O[C@H]2C[C@@](C)(OC)[C@@H](O)[C@H](C)O2)[C@H](C)[C@@H](O[C@@H]2O[C@H](C)C[C@H](N(C)C)[C@H]2O)[C@](C)(O)C[C@@H](C)C(=O)[C@H](C)[C@@H](O)[C@]1(C)O [ERYTHROMYCIN]	–	–	–	–	–	–	–	–	128 (≈ 174 µM)	0.5 (≈ 0.681 µM)
OB(O)c1ccc(OCc2ccccc2)cc1	–	–	0.5	6	–	–	> 128	–	–	–
CC1(C)S[C@@H]2[C@H](NC(=O)[C@H](N)c3ccccc3)C(=O)N2[C@H]1C(=O)O [AMPICILLIN]	–	–	–	–	>= 64 ug ml-1	–	–	–	–	0.25 (≈ 0.715 µM)
OB(O)c1ccc(Oc2ccc(Cl)nc2)nc1	< 90	< 90	4	0	>= 64 ug ml-1	–	–	–	–	–
O=C(O)c1cccnc1 [NIACIN]	–	–	> 128	–	>= 64 ug ml-1	–	> 128	–	–	–
O=Cc1ccc(B(O)O)cc1Cl	–	–	4	100	>= 64 ug ml-1	32	32 (≈ 174 µM)	–	–	–
CC(=O)n1ncc2c(B3OC(C)(C)C(C)(C)O3)cccc21	< 90	< 90	8	0	>= 64 ug ml-1	–	–	–	–	–
O=C(O)c1cn(C2CC2)c2cc(N3CCNCC3)c(F)cc2c1=O [CIPROFLOXACIN]	–	–	–	–	>= 64 ug ml-1	–	–	–	–	0.5 (≈ 1.51 µM)
CC(C)(O)C(C)(C)OB(OC(C)(C)C(C)(C)O)c1ccnc(F)c1	< 90	< 90	2	0	>= 64 ug ml-1	–	–	–	–	–
OB(O)c1ccc(Oc2cncc(Cl)c2)nc1	< 90	< 90	8	0	>= 64 ug ml-1	–	–	–	–	–
Cc1cccc(C(=O)O)c1Cl	–	–	> 128	–	>= 64 ug ml-1	–	> 128	–	–	–
CC(C)(O)C(C)(C)OB(OC(C)(C)C(C)(C)O)c1cncc(Cl)c1	–	–	> 128	–	>= 64 ug ml-1	–	128 (≈ 358 µM)	–	–	–
